CHT PAM = human CHT allosteric activation | Q9GZV3 | CHT-expressing cells, membrane potential dye, choline EC20; hits give high values; LV-AA mutant CHT in HEK293 cells | B-score at 10 µM | 0.49% of 310,000 active | AID 488977;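 active means initial fluorescence not abnormally high and integrated response B-score, plate-corrected, over 3 SD above library mean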
VIM-2 inhibitor = blocks Pseudomonas aeruginosa VIM-2 metallo-beta-lactamase. purified VIM-2, nitrocefin hydrolysis, epi-absorbance fluorescence. inhibition, % at 5.6 µM. 0.89% of 290,000 active;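 active means inhibition above the mean of all tested compounds plus 3 SD, cutoff set per screening run, cut at about 7.5% in these data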;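 further: red hydrolysis product quenches plate fluorescence so inhibitors raise well fluorescence; 0% = enzyme with DMSO and 100% = DMSO without enzyme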
ANO1 block = inhibitors of mouse TMEM16A calcium-activated chloride channel. HEK293 TMEM16A/YFP iodide influx fluorescence, ionomycin. normalized B-score (activity score, 25-100; higher = stronger inhibition) at 10 µM. 1.2% of 310,000 active. Q8BHY3. AID 588511;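 active means ratio plate-corrected score three or more library SD toward inhibition, starting fluorescence score within five deviations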;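 further: score derived from kinetic fluorescence span divided by baseline fluorescence per well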
Target sequence (Q8BHY3 whole entry, looked up): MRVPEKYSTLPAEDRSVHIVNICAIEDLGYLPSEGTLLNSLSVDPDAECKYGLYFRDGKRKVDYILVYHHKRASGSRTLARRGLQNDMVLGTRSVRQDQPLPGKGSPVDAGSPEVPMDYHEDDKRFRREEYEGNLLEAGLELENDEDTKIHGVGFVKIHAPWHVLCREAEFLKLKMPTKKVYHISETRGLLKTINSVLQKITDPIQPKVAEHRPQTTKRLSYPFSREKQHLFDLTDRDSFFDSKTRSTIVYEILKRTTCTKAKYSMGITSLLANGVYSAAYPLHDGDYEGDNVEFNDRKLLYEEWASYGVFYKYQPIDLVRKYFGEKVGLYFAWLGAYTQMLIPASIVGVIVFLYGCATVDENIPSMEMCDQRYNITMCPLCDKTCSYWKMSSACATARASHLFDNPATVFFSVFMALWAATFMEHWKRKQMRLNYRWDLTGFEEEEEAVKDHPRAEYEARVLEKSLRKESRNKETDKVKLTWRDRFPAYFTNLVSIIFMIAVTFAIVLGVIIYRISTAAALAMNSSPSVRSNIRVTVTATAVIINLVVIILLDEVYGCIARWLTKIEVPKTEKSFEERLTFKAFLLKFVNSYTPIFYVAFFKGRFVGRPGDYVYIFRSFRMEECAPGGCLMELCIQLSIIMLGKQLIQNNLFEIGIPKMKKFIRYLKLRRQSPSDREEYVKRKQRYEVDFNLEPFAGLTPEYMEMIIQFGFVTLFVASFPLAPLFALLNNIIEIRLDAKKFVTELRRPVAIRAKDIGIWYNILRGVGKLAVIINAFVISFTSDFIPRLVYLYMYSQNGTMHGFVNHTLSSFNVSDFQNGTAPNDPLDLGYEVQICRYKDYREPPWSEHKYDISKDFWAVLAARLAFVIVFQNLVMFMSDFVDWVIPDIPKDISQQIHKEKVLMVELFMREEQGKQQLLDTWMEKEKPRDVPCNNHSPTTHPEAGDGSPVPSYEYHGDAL
ANO1 activ = mouse TMEM16A channel activation, primary screen. B-score at 10 µM. 0.3% of 340,000 active. Q8BHY3. HEK293 TMEM16A/YFP-H148Q/I152L, iodide quench fluorescence; hits give low values;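 active means fluorescence-ratio B-score plate-corrected deviation score at least 3 library SD below zero, with starting fluorescence score within 5 deviations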;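 further: channel opened by trigger with iodide after compound preincubation; score built on the fluorescence ratio of max minus min over baseline; more negative score means more quench and so TMEM16A activation or potentiation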
IMP-1 inh-1 = inhibitors of Pseudomonas aeruginosa IMP-1 metallo-beta-lactamase. 0.45% of 290,000 active. purified IMP-1, nitrocefin hydrolysis, epi-absorbance fluorescence. AID 1556. inhibition, % at 5.6 µM;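 active means inhibition above the mean plus 3 SD of all compounds in the same screening run, cut at about 4.5% in these data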;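 further: 0% = IMP-1 with DMSO and 100% = DMSO wells lacking enzyme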
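System: purified recombinant IMP-1 beta-lactamase. Medium: Zinc- and detergent-supplemented HEPES buffer, pH 7.1. Compound: one 5.6 µM dose […]. Schedule: 15 min preincubation plus 25 min reaction at 25 °C. Technique: Epi-absorbance fluorescence, 480 nm excitation, 530 nm emission.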
CHT inh = inhibitors of human choline transporter CHT | B-score at 10 µM | Q9GZV3 | CHT-expressing cells, membrane potential dye, choline response; hits give low values | AID 488975 | 0.86% of 310,000 active;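 active means B-score over 3 SD under the library average, and starting fluorescence ratio not unusually high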;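 further: choline stimulus applied at its EC90 after an EC20 pre-addition; B-score computed on integrated fluorescence ratio after choline addition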
IMP-1 inh-2 = selectivity counter-screen for VIM-2 inhibitors: IMP-1 metallo-beta-lactamase inhibitors; shares compounds with VIM-2 inhibitor; purified IMP-1, nitrocefin hydrolysis, epi-absorbance fluorescence; inhibition, % at 5.6 µM; 1,300 tested, under 10 active; AID 1856; call rule not given here;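 further: 0% = enzyme with vehicle and 100% = vehicle without enzyme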
VIM-2 FRET inh = counter-screen for VIM-2 inhibitors: epi-absorbance artifacts via FRET. shares compounds with VIM-2 inhibitor. 23% of 1,300 active. inhibition, % at 5.6 µM. purified VIM-2, CCF2 FRET substrate hydrolysis;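 active means inhibition above the mean of all tested compounds plus 3 SD, cut at about 19% in these data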;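 further: 0% = VIM-2 plus DMSO and 100% = no enzyme wells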
TEM-1 inh = blocks E. coli TEM-1 beta-lactamase in VIM-2 selectivity screen; shares compounds with VIM-2 inhibitor; Purified TEM-1, nitrocefin hydrolysis, epi-absorbance fluorescence; inhibition, % at 5.6 µM; 3% of 1,300 active;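 active means inhibition above that campaign's mean inhibition plus 3 SD, cut at about 0.46% in these data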;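 further: 0% = TEM-1 with DMSO and 100% = TEM-1 with 100 µM potassium clavulanate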
VIM-2 confirm 2 = confirmation of P. aeruginosa VIM-2 metallo-beta-lactamase inhibitors; AID 2187; inhibition, % at 5.6 µM; 96% of 1,300 active; shares compounds with VIM-2 inhibitor; purified VIM-2, nitrocefin hydrolysis, epi-absorbance;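 active means inhibition of the VIM-2 beta-lactamase enzyme above about 11% from the earlier first-round screen, limit read from the data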;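 further: 0% = VIM-2 with DMSO and 100% = buffer wells without enzyme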
CHT act confirm = confirmation of human choline transporter (CHT) activators. shares compounds with CHT PAM. CHT-expressing cells, membrane potential dye fluorescence (FDSS); % of choline EC20–EC90 response window; HEK293 expressing CHT LV-AA mutant; choline added at its EC20. activation, % at 10 µM. 91% of 2,500 active. AID 504833;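 active means primary screen active, with duplicate mean activation above negative control mean plus 3 SD, cut at about 11% in these data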
HEK293 MP dye = activity in parental HEK293 cells lacking CHT | shares compounds with CHT PAM | membrane potential dye fluorescence (FDSS); measured after EC20 choline addition | ratio readout change at 10 µM, hits read low | 62% of 2,500 active | AID 623908;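 active means duplicate-averaged ratio beyond 3 SD from buffer wells, up or down, though filed actives are nearly all decreases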
* = called active by the depositor; i = inactive; · = not tested or not shown. Compounds with a hit are over-represented: about 3.4% of the library has one in this group of screens.

SMILES	CHT PAM	VIM-2 inhibitor	ANO1 block	ANO1 activ	IMP-1 inh-1	CHT inh	IMP-1 inh-2	VIM-2 FRET inh	TEM-1 inh	VIM-2 confirm 2	CHT act confirm	HEK293 MP dye
CCOc1ccc(-c2nnc(-c3ccncc3)o2)cc1OCC	i	23.8*	i	i	-1.0	i	-2.7	-4.2	-3.8	31.2*	61.2*	-49.3*
NC(=S)NC(c1ccccc1)c1ccncc1 (stereo unspecified)	i	·	i	i	·	i	·	·	·	·	·	·
CC1(C)C[C@H]2C3=CCC4[C@@]5(C)CC[C@H](O)[C@](C)(CO)C5CC[C@@]4(C)[C@]3(C)C[C@H]3O[C@@H]1[C@H](O)[C@]32CO (stereo partly specified)	·	·	·	i	·	·	·	·	·	·	·	·
Cc1nc(C)c(-c2csc(Nc3cccnc3)n2)s1	i	30.1*	i	i	-5.3	i	-2.7	-6.4	-6.8	45.2*	35.4*	-34.5*
Cn1c(C(=O)NCCCN2CCCC2=O)cc2c(=O)n(C)c3ccccc3c21	i	13.1*	i	i	-3.5	i	-2.7	-3.0	-6.2	28.6*	27.3*	-31.6*
CN(c1ccccc1)c1ccc(/C=C(\CCC(=O)O)c2nc3ccccc3s2)cc1[N+](=O)[O-]	i	0.7	i	i	-2.9	i	·	·	·	·	·	·
CCCCn1c(SCc2nc3ccccc3s2)nc2ccccc2c1=O	i	-2.1	i	i	-2.9	i	·	·	·	·	·	·
CCOC(=O)N1CCN(C(=O)C2CCC(=O)N(Cc3cccc(C(F)(F)F)c3)C2)CC1 (stereo unspecified)	i	-2.5	i	i	-1.4	i	·	·	·	·	·	·
Cc1cccc(-c2cc3nc(C)cc(NCCCn4ccnc4)n3n2)c1	9.6*	47.8*	i	i	-1.1	i	-1.0	-15.3	-5.8	60.0*	51.3*	-58.6*
C=CCN(Cc1ccc(Cl)s1)C(=O)c1cc(S(=O)(=O)N2CCOCC2)ccc1F	·	·	·	i	·	·	·	·	·	·	·	·
Cn1c(=O)n(C)c2cc(/C=N/n3cnnc3)ccc21	8.75*	14.8*	i	i	-3.5	i	-2.9	0.7	-5.9	45.0*	69.8*	-68.6*
CCCn1nc(NS(=O)(=O)c2cccc3nonc23)c2cc3cc(C)ccc3nc21	i	-3.8	i	i	-2.9	i	·	·	·	·	·	·
c1cn(-c2ccc(-c3ccnc4ncnn34)cc2)cn1	8.47*	45.1*	i	i	-0.8	i	-2.5	2.2	-4.3	63.0*	40.9*	-39.5*
COc1ccc(NC(=O)Cn2ccc3c(OC)cccc3c2=O)cc1	i	-2.4	i	i	-3.3	i	·	·	·	·	5.2	i
COc1cccc(NC(=O)NNC(=O)CCc2ccc(O)c(O)c2)c1	i	2.0	i	i	-1.9	i	·	·	·	·	·	·
CCOC(=O)c1cc(-c2ccncc2)nc2c1c(C)nn2-c1ccccn1	7.68*	42.4*	i	i	-2.4	i	-2.8	-11.4	-6.7	57.6*	30.0*	-20.1*
COc1cc(N)c2ncccc2c1Br	·	·	·	i	·	·	·	·	·	·	·	·
Cc1nc(NCCCn2ccnc2)c2ccccc2n1	i	19.9*	i	i	-1.5	i	-3.7	-1.2	-6.1	35.4*	45.7*	-64.5*
COc1ccc(C)cc1Nc1c2c(nc3ccccc13)CCC2	6.84*	19.4*	i	i	-1.2	i	-3.1	-0.4	-6.0	28.4*	35.5*	-27.1*
CCOC(=O)CC1C(=O)NCCN1C(=O)c1cc2c(=O)n3cccc(C)c3nc2s1 (stereo unspecified)	6.76*	13.9*	i	i	-4.8	i	-3.0	-6.4	-3.5	26.4*	16.7*	-37.1*
Cc1cc(=O)oc2c(C)c(OCC(=O)NCCCn3ccnc3)ccc12	i	19.3*	i	i	-3.0	i	-2.6	-6.2	-8.2	35.5*	58.2*	-51.5*
CCCCN(C)C(=O)c1cc2c(s1)-c1ccccc1S(=O)(=O)C2	i	0.9	i	i	-1.9	i	·	·	·	·	·	·
O=C(NCc1ccccn1)c1ccc(Cl)c(S(=O)(=O)NCc2ccccc2)c1	·	·	·	i	·	·	·	·	·	·	·	·
Cc1c(OCC(=O)NCCCN2CCCC2=O)ccc2c3c(c(=O)oc12)CCC3	i	22.6*	i	i	-4.0	i	-1.5	5.8	-9.6	29.0*	36.1*	-30.3*
Cc1ccccc1C1C(C#N)=C2NC(=O)c3c(sc4c3CCCCC4)N2C2=C1C(=O)CC(C)(C)C2 (stereo unspecified)	i	-1.0	i	·	-1.7	i	·	·	·	·	·	·
SMILES	CHT PAM	VIM-2 inhibitor	ANO1 block	ANO1 activ	IMP-1 inh-1	CHT inh	IMP-1 inh-2	VIM-2 FRET inh	TEM-1 inh	VIM-2 confirm 2	CHT act confirm	HEK293 MP dye
CCn1ccnc1[C@@H]1C[C@H]2CN(c3ccccc3OC)C(=O)[C@]23CCCN13	i	1.1	i	i	-1.0	i	·	·	·	·	·	·
Cc1ccc([C@@H]2[C@@H]3C(=O)N(C)C(=O)[C@@H]3[C@]3(C)C(=O)N(Cc4ccc(-c5ccccc5)cc4)CC(=O)N23)o1	i	-1.4	i	i	-2.9	i	·	·	·	·	·	·
O=[N+]([O-])c1ccc(Cl)c(-c2ccc(/C=N/n3cnnc3)o2)c1	i	44.7*	i	i	-2.0	i	-3.5	-0.5	-5.9	52.1*	39.1*	-50.8*
COc1cccc(N2CCc3c(C)nc4ccc(Cl)cc4c32)c1	i	21.9*	i	i	-2.2	i	-3.7	-4.8	-5.9	29.5*	41.5*	-28.7*
CCN(CC(=O)Nc1c(F)cccc1F)C(=O)C1Cc2ccccc2CN1S(=O)(=O)CC (stereo unspecified)	i	·	i	i	·	i	·	·	·	·	·	·
Cc1cc(OCC(=O)NC2CC(C)(C)NC(C)(C)C2)c2c(C)c(C)c(=O)oc2c1	9.21*	13.5*	i	i	0.9	i	-3.9	2.1	-6.8	17.6*	49.0*	-47.7*
CC1=NN(c2ccccc2)C(=O)/C1=C/c1cccs1	i	-1.1	i	i	-2.7	i	·	·	·	·	·	·

Compound activity from PubChem BioAssay.
